Measurements taken from ChEMBL document CHEMBL1799995, “17(R),18(S)-epoxyeicosatetraenoic acid, a potent eicosapentaenoic acid (EPA) derived regulator of cardiomyocyte contraction: structure-activity relationships and stable analogues” (J Med Chem, 2011).
Calls of active or inactive are those of the source. No cut-off for these calls is given here.

Key:
[1] = Negative chronotropic activity in neonatal Wistar rat Cardiomyocytes assessed as change in heart beating at 30 nM and at 37 degC after 5 mins; assay type: functional, Cardiac muscle cell
Method in brief: (§1)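 NRCMs from 1–2-day-old Wistar rats were cultured as monolayers in Halle SM 20-I medium with 10% heat-inactivated FCS and 2 μM fluorodeoxyuridine. Spontaneously beating clusters formed after 5–7 days (120–150 beats/min at 37 °C, inverted microscope). Compounds came from 1000-fold ethanol stocks and were tested at 30 nM final. Beating rates of 6–8 clusters were counted before and 5 min after addition. The change in beats/min is given as mean ± SE, n = 18–40 clusters from ≥3 independent cultures.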

[2] = target: T1, Bifunctional epoxide hydrolase 2 (Homo sapiens) (UniProt P34913); assay: Inhibition of soluble epoxide hydrolase at 5 uM
T1 sequence (whole entry): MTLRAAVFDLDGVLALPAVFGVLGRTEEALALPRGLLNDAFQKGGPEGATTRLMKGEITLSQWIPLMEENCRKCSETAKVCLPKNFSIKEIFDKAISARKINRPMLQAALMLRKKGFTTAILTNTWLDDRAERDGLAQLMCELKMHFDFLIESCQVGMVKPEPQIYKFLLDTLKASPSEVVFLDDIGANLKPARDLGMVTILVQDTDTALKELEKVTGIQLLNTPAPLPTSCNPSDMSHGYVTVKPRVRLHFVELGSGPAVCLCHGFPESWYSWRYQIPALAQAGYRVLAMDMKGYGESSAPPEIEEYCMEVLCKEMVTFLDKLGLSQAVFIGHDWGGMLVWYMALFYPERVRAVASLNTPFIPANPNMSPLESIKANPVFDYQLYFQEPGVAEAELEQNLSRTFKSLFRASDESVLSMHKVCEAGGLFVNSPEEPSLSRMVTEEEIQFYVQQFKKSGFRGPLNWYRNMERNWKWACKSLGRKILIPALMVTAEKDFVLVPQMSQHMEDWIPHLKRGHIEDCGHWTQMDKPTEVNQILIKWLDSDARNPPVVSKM

[3] = Metabolic stability in rat liver homogenates assessed as compound remaining after 30 mins by LC-MS analysis; assay type: ADME, tissue-based
Method in brief: (§2)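 Compounds were incubated with rat liver homogenate plus NADPH for 30 min at 37 °C. Parent compound and hydroxy-metabolites were analysed by LC/MS.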

Cardiac muscle cell [4] = assay: Negative chronotropic activity in neonatal Wistar rat Cardiomyocytes assessed as change in heart beating at > 5 nM after 5 mins at 37 degC; assay type: functional, cell-based
Liver [5] = assay: Metabolic stability in rat liver homogenates assessed as formation of regioisomeric hydroxy metabolite after 30 mins by LC-MS analysis; assay type: ADME, tissue-based; settings: tissue homogenate, 0.5 h; method in brief: as §2
[6] = target: T1, Bifunctional epoxide hydrolase 2 (Homo sapiens); settings: 1 to 5 uM
[7] = Metabolic stability in rat liver homogenates after 30 mins by LC-MS analysis; assay type: ADME, tissue-based; method in brief: as §2
Liver [8] = assay: Metabolic stability in rat liver homogenates assessed as hydroxylation of compound by LC-MS analysis; assay type: ADME, tissue-based; settings: tissue homogenate; method in brief: as §2
Liver [9] = assay: Metabolic stability in rat liver homogenates assessed as formation of vic-diol 4 by LC-MS analysis; assay type: ADME, tissue-based; settings: tissue homogenate
Liver [10] = assay: Metabolic stability in rat liver homogenates assessed as epoxidation of compound by LC-MS analysis; assay type: ADME, tissue-based; settings: tissue homogenate
[11] = Negative chronotropic activity in neonatal Wistar rat Cardiomyocytes assessed as change in heart beating after 5 mins at 37 degC; assay type: functional, cell-based; settings: cardiac muscle cell; method in brief: as §1
Cardiac muscle cell [12] = assay: Inhibition of (Z)-16-(3-ethyloxiran-2-yl)hexadec-11-enoic acid -induced negative chronotropic activity in neonatal Wistar rat Cardiomyocytes at 30 nM after 5 mins; assay type: functional, cell-based
Method in brief: (§3)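 NRCMs from 1–2-day-old Wistar rats were cultured as monolayers in Halle SM 20-I medium with 10% heat-inactivated FCS and 2 μM fluorodeoxyuridine. Spontaneously beating clusters formed after 5–7 days (120–150 beats/min). Cells were preincubated with the test antagonist (30 nM final) for 5 min at 37 °C, then the agonist was added (30 nM final). Beating was counted under an inverted microscope.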

[13] = Inhibition of (5Z,8Z,11Z,14Z)-16-(3-ethyloxiran-2-yl)hexadeca-5,8,11,14-tetraenoic acid-induced negative chronotropic activity in neonatal Wistar rat Cardiomyocytes at 30 nM after 5 mins; assay type: functional, Cardiac muscle cell; parameters: scale not given: the % may be the effect or the level left; method in brief: as §3
[14] = Inhibition of (Z)-16-(2-(methylamino)-2-oxoacetamido)hexadec-11-enoic acid-induced negative chronotropic activity in neonatal Wistar rat Cardiomyocytes at 30 nM after 5 mins; assay type: functional, Cardiac muscle cell; parameters: scale not given: the % may be the effect or the level left; method in brief: as §3
[15] = Inhibition of EPA-induced negative chronotropic activity in neonatal Wistar rat Cardiomyocytes at 30 nM after 5 mins; assay type: functional, Cardiac muscle cell; parameters: scale not given: the % may be the effect or the level left
[16] = Inhibition of (5Z,11Z)-16-(3-ethyloxiran-2-yl)hexadeca-5,11-dienoic acid-induced negative chronotropic activity in neonatal Wistar rat Cardiomyocytes at 30 nM after 5 mins; assay type: functional, Cardiac muscle cell; parameters: scale not given: the % may be the effect or the level left; method in brief: as §3

Compound	Activity [1] [bpm]	other results
O=C(O)CCCCCCCCC/C=C\CCCC[C@@H]1O[C@@H]1CCO	-1.4	
CCC1OC1CCCCCCCCCCCCCCCC(=O)O (stereo not given)	0.8	
CNC(=O)C(=O)NCCCC/C=C\CCCCCCCCCC(=O)O	-33.7	inhibition [2]: inactive; remaining at 0.5 h [3]: > 85%; Activity (Cardiac muscle cell [4]): Active; Stability (Liver [5]): Stable
CC[C@H]1O[C@H]1CCCC/C=C\CCCCCCCCCC(=O)O	3.3	
CCCC(=O)NCCCC/C=C\CCCCCCCCCC(=O)O	-1.6	
CCC1OC1CCCC/C=C\CCCCCCCCCC(=O)O (stereo not given)	-18.3	
CNC(=O)C(=O)NCCCC/C=C/CCCCCCCCCC(=O)O	-4.7	Activity (Cardiac muscle cell [4]): inactive
CNC(=O)C(=O)NCCCCC#CCCCCCCCCCC(=O)O	-2.6	
CCNC(=O)NCCCC/C=C\CCCCCCCCCC(=O)O	-27	inhibition [6]: Dose-dependent effect; Activity (Cardiac muscle cell [4]): Active
CCC1OC1C/C=C\C/C=C\C/C=C\C/C=C\CCCC(=O)O (stereo not given)	-22.5	remaining at 0.5 h [7]: 20%; Stability (Liver [8]): Unstable; Stability (Liver [9]): Unstable; Stability (Liver [10]): Unstable
CCCC(=O)N(CCCC/C=C\CCCCCCCCCC(=O)O)C(C)C	0.2	
CCCC(=O)NC/C=C\CCCCCCCCCCCCC(=O)O	12.8	
CCCCNC(=O)CCC/C=C\CCCCCCCCCC(=O)O	-22.4	
CCN(C)C(=O)N(C)CCCC/C=C\CCCCCCCCCC(=O)O	-5.8	
CC[C@@H]1O[C@@H]1C/C=C\C/C=C\C/C=C\C/C=C\CCCC(=O)O	-21.3	EC50 [11]: 1 nM; Activity (Cardiac muscle cell [4]): Active
CCC1OC1CCCC/C=C\CCCC/C=C\CCCC(=O)O (stereo not given)	-19.8	
CC[C@@H]1O[C@@H]1C/C=C\CCCCCCCCCCCCC(=O)O	-21.1	
O=C(O)CCCCCCCCC/C=C\CCCC[C@H]1O[C@H]1CCO	-4.8	
CNC(=O)C(=O)NC/C=C\CCCCCCCCCCCCC(=O)O	-1.3	inhibition [2]: inactive
CC[C@H]1O[C@H]1C/C=C\C/C=C\C/C=C\C/C=C\CCCC(=O)O	1.3	
CCC(O)C(O)C/C=C\C/C=C\C/C=C\C/C=C\CCCC(=O)O (stereo not given)	0	
CCC1OC1C/C=C\CCCCCCCCCCCCC(=O)O (stereo not given)	-1.2	Activity (Cardiac muscle cell [12]): Active
CC[C@H]1O[C@H]1C/C=C\CCCCCCCCCCCCC(=O)O	0.7	
CCC1OC1CCCCCCCCCC/C=C\CCCC(=O)O (stereo not given)	-0.6	
CCNC(=O)NC/C=C\CCCCCCCCCCCCC(=O)O	17.8	
CCC1OC1CCCCCCC/C=C\CCCCCCC(=O)O (stereo not given)	-0.6	
CCC1OC1C/C=C\CCCC/C=C\CCCCCCC(=O)O (stereo not given)	-2.7	Activity [13]: 90%; Activity [14]: 90%; Activity [15]: 90%; Activity [16]: 90%; Activity (Cardiac muscle cell [12]): Active
CC[C@@H]1O[C@@H]1CCCC/C=C\CCCCCCCCCC(=O)O	-20.3	
CCC1OC1C/C=C\CCCCCCC/C=C\CCCC(=O)O (stereo not given)	0	
CCCNC(=O)CCCC/C=C\CCCCCCCCCC(=O)O	-4.7	
